Measured values from ChEMBL document CHEMBL4725483, “Simultaneous Inhibition of SIRT2 Deacetylase and Defatty-Acylase Activities via a PROTAC Strategy” (ACS Med Chem Lett, 2020).
Each block holds one molecule with its values, some of them ahead of it. The source made the active and inactive calls. No cut-off for these calls is given here.

Assays:
[1] = target: T1, Protein cereblon/NAD-dependent protein deacetylase sirtuin-2 (Homo sapiens) (UniProt Q8IXJ6+Q96SW2); experiment: Protac activity at CRBN/SIRT2 in human MCF7 cells assessed as SIRT2 degradation at 5 uM by immunoblot analysis; format: cell-based
T1 sequence (Q96SW2 whole entry, looked up, one chain of several): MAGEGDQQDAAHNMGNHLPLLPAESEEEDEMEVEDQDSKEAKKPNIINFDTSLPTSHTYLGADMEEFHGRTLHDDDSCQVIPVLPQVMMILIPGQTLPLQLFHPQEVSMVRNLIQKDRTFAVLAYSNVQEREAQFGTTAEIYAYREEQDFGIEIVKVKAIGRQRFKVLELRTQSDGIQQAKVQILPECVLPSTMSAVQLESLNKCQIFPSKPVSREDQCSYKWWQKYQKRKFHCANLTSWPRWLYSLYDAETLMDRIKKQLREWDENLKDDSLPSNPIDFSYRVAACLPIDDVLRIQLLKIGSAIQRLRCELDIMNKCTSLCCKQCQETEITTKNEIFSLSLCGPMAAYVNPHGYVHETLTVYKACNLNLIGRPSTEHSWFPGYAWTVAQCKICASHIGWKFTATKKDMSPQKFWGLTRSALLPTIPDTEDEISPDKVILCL

[2] = target: T2, NAD-dependent protein deacetylase sirtuin-2 (Homo sapiens, UniProt Q8IXJ6); experiment: Inhibition of human SIRT2 deacetylation activity using H3K9Ac as substrate preincubated for 15 mins in presence of NAD+ by HPLC analysis
T2 sequence (Q8IXJ6 whole entry): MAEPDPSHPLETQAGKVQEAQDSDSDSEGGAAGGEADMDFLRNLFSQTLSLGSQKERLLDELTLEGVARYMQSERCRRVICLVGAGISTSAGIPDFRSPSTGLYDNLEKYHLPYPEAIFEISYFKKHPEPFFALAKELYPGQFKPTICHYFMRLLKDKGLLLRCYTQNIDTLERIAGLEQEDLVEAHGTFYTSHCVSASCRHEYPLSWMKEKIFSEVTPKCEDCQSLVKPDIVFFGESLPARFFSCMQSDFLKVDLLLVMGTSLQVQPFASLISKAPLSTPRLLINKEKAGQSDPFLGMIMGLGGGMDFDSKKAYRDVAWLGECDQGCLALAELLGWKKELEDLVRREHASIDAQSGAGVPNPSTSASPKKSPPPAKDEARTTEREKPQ
Method in brief: (§1)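 In vitro sirtuin reaction mixture with compound at a range of concentrations. Compound was preincubated with NAD+ and the enzyme before the substrate peptide was added. IC50 taken from the concentration series.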

[3] = target: T1, Protein cereblon/NAD-dependent protein deacetylase sirtuin-2 (Homo sapiens); experiment: Protac activity at CRBN/SIRT2 in human BT549 cells assessed as SIRT2 degradation at 5 to 10 uM after 48 hrs by immunoblot analysis; format: cell-based; conditions: BT-549, dose microM 5-10, time 48.0 hrs
Method in brief: (§2)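 Cells exposed to compound at the indicated concentrations for 48 h. SIRT1, SIRT2 and SIRT3 levels were read by immunoblot.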

[4] = target: T2, NAD-dependent protein deacetylase sirtuin-2; experiment: Inhibition of human SIRT2 deacetylation activity using H3K9Ac as substrate in presence of NAD+ by HPLC analysis
[5] = target: T3, Protein cereblon/NAD-dependent protein deacetylase sirtuin-1 (Homo sapiens) (UniProt Q96EB6+Q96SW2); experiment: Protac activity at CRBN/SIRT1 in human BT549 cells assessed as SIRT1 degradation at 5 to 10 uM after 48 hrs by immunoblot analysis; format: cell-based; conditions: BT-549, dose microM 5-10, time 48.0 hrs
T3 sequence (Q96SW2 whole entry, looked up, one chain of several): as the sequence (Q96SW2 whole entry, looked up, one chain of several) above
Method in brief: (§3)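 MCF7 or BT-549 cells exposed to inhibitor at the indicated concentrations for 48 h; SIRT1, SIRT2 and SIRT3 levels read by immunoblot.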

[6] = target: NAD-dependent protein deacylase sirtuin-6 (Homo sapiens, UniProt Q8N6T7); experiment: Inhibition of human SIRT6 deacetylation activity using H3K9Ac as substrate preincubated for 15 mins in presence of NAD+ followed by substrate addition by HPLC analysis; method in brief: as §1
Sequence of NAD-dependent protein deacylase sirtuin-6 (Q8N6T7 whole entry): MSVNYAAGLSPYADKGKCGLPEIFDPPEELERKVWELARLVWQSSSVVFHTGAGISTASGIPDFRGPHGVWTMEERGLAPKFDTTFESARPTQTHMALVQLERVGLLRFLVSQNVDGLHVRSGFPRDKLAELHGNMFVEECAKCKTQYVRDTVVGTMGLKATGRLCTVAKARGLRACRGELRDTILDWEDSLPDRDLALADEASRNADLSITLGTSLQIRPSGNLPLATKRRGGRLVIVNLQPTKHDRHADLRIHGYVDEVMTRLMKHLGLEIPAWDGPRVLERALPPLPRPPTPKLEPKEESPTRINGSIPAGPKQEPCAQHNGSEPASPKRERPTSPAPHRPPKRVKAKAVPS

[7] = target: NAD-dependent protein deacylase sirtuin-5, mitochondrial (Homo sapiens, UniProt Q9NXA8); experiment: Inhibition of human SIRT5 deacetylation activity using H3K9Ac as substrate preincubated for 15 mins in presence of NAD+ followed by substrate addition by HPLC analysis; method in brief: as §1
Sequence of NAD-dependent protein deacylase sirtuin-5, mitochondrial (Q9NXA8 whole entry): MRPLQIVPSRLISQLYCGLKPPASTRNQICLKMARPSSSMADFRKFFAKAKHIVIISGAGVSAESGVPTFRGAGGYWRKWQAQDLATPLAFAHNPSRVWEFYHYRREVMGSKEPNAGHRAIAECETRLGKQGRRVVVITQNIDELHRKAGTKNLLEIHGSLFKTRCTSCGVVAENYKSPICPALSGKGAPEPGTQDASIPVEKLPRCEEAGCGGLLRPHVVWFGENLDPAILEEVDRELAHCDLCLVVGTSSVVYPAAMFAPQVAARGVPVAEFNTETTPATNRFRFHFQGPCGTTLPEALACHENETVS

[8] = organism: Homo sapiens; experiment: Selectivity ratio of IC50 for inhibition of human SIRT1 deacetylation activity to IC50 for inhibition of human SIRT2 deacetylation activity
Method in brief: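 Ratio of SIRT1 deacetylase IC50 to SIRT2 deacetylase IC50, both measured with compound, NAD+ and enzyme preincubated before peptide substrate addition.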

[9] = target: T1, Protein cereblon/NAD-dependent protein deacetylase sirtuin-2 (Homo sapiens); experiment: Protac activity at CRBN/SIRT2 in human MCF7 cells assessed as SIRT2 degradation at 10 uM by immunoblot analysis; format: cell-based; conditions: TDE = time-dependent effect
Method in brief: (§4)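 MCF7 cells treated at a fixed concentration (10 or 25 μM) and harvested at several incubation times; SIRT2 level read by immunoblot.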

[10] = target: T2, NAD-dependent protein deacetylase sirtuin-2; experiment: Inhibition of human SIRT2 defatty-acylation activity using peptide substrate preincubated in presence of NAD+ followed by substrate addition by HPLC analysis
Method in brief: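 SIRT2 defatty-acylase reaction with compound at a range of concentrations. Compound was preincubated with NAD+ and SIRT2 before the peptide substrate was added. IC50 derived from the dose series.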

[11] = target: T1, Protein cereblon/NAD-dependent protein deacetylase sirtuin-2 (Homo sapiens); experiment: Protac activity at CRBN/SIRT2 in human MCF7 cells assessed as SIRT2 degradation at 5 to 10 uM after 48 hrs by immunoblot analysis; format: cell-based; conditions: dose microM 5-10, time 48.0 hrs; method in brief: as §2
[12] = target: T1, Protein cereblon/NAD-dependent protein deacetylase sirtuin-2 (Homo sapiens); experiment: Protac activity at CRBN/SIRT2 in human MDA-MB-231 cells assessed as SIRT2 degradation after 48 hrs by immunoblot analysis; format: cell-based
Method in brief: (§5)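 In MDA-MB-231 and MDA-MB-468 cells, SIRT2 was assessed by immunoblot after compound treatment.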

[13] = target: T4, NAD-dependent protein deacetylase sirtuin-1 (Homo sapiens, UniProt Q96EB6); experiment: Inhibition of human SIRT1 deacetylation activity using H3K9Ac as substrate preincubated for 15 mins in presence of NAD+ followed by substrate addition by HPLC analysis; method in brief: as §1
T4 sequence (Q96EB6 whole entry): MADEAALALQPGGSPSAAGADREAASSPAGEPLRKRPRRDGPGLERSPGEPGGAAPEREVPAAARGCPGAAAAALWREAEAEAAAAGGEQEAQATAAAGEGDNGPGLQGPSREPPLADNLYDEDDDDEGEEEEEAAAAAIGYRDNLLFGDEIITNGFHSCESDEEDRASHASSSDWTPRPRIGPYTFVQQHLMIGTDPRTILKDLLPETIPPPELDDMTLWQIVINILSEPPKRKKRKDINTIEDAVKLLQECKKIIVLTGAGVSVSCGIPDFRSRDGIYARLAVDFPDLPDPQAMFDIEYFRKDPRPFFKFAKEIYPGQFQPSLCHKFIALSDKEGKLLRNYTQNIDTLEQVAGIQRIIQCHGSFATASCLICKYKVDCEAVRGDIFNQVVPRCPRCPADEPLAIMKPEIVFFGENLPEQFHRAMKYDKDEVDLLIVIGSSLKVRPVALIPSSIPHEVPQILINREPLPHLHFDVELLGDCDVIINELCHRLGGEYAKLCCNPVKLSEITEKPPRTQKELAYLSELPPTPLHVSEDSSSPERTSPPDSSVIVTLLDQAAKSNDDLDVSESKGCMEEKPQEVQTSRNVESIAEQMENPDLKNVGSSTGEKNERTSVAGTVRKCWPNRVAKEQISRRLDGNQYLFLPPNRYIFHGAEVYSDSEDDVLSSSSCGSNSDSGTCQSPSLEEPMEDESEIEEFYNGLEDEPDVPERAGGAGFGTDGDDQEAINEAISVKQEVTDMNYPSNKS

[14] = target: T5, NAD-dependent protein deacetylase sirtuin-3, mitochondrial (Homo sapiens, UniProt Q9NTG7); experiment: Inhibition of human SIRT3 deacetylation activity using H3K9Ac as substrate preincubated for 15 mins in presence of NAD+ followed by substrate addition by HPLC analysis; method in brief: as §1
T5 sequence (Q9NTG7 whole entry): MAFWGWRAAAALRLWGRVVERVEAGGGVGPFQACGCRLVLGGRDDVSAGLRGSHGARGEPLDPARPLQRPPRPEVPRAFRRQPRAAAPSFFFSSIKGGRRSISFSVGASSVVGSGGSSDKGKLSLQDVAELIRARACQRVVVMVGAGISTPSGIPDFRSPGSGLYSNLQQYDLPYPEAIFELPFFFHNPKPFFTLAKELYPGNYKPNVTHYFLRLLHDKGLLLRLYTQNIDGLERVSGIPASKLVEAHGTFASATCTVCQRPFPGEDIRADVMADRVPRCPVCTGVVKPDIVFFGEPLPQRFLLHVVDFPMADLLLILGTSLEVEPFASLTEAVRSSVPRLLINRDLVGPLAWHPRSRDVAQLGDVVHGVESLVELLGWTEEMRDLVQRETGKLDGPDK

[15] = target: T6, Protein cereblon/NAD-dependent protein deacetylase sirtuin-3, mitochondrial (Homo sapiens) (UniProt Q9NTG7+Q96SW2); experiment: Protac activity at CRBN/SIRT3 in human MCF7 cells assessed as SIRT3 degradation at 5 to 10 uM after 48 hrs by immunoblot analysis; format: cell-based; conditions: dose microM 5-10, time 48.0 hrs; method in brief: as §3
T6 sequence (Q96SW2 whole entry, looked up, one chain of several): as the sequence (Q96SW2 whole entry, looked up, one chain of several) above

[16] = target: T2, NAD-dependent protein deacetylase sirtuin-2; experiment: Inhibition of human SIRT2 defatty-acylation activity using peptide substrate in presence of NAD+ by HPLC analysis
[17] = target: T1, Protein cereblon/NAD-dependent protein deacetylase sirtuin-2 (Homo sapiens); experiment: Protac activity at CRBN/SIRT2 in human MDA-MB-468 cells assessed as SIRT2 degradation after 48 hrs by immunoblot analysis; format: cell-based; method in brief: as §5
[18] = target: T1, Protein cereblon/NAD-dependent protein deacetylase sirtuin-2 (Homo sapiens); experiment: Protac activity at CRBN/SIRT2 in human MCF7 cells assessed as SIRT2 degradation at 25 uM by immunoblot analysis; format: cell-based; method in brief: as §4
[19] = target: T3, Protein cereblon/NAD-dependent protein deacetylase sirtuin-1 (Homo sapiens); experiment: Protac activity at CRBN/SIRT1 in human MCF7 cells assessed as SIRT1 degradation at 5 to 10 uM after 48 hrs by immunoblot analysis; format: cell-based; conditions: dose microM 5-10, time 48.0 hrs; method in brief: as §3
[20] = target: T6, Protein cereblon/NAD-dependent protein deacetylase sirtuin-3, mitochondrial (Homo sapiens); experiment: Protac activity at CRBN/SIRT3 in human BT549 cells assessed as SIRT3 degradation at 5 to 10 uM after 48 hrs by immunoblot analysis; format: cell-based; conditions: BT-549, dose microM 5-10, time 48.0 hrs; method in brief: as §3
[21] = target: T1, Protein cereblon/NAD-dependent protein deacetylase sirtuin-2 (Homo sapiens); experiment: Protac activity at CRBN/SIRT2 in human HEK293T cells stably expressing flag-tagged K-Ras4a assessed as inhibition of SIRT2 defatty-acylation at 10 uM incubated for 42 hrs followed by Alkyne-14 addition and measured after 6 hrs by immunoprecipitation based assay; format: cell-based; conditions: HEK-293T
Method in brief: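 HEK 293T cells stably expressing Flag-tagged K-Ras4a-G12V were treated for 42 h, then labelled with 50 μM Alk-14 for a further 6 h. K-Ras4a was immunoprecipitated via Flag, and a fluorescent dye was attached by click chemistry. NH2OH removed cysteine fatty acylation. Lysine fatty acylation was read by in-gel fluorescence and quantified relative to DMSO.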

[22] = tested on: MDA-MB-231; experiment: Cytotoxicity against human MDA-MB-231 cells assessed as reduction in cell viability after 72 hrs; format: functional, cell-based
Method in brief: (§6)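 Cells incubated with compound or thalidomide for 72 h; cell viability read out at the end of exposure.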

[23] = tested on: MCF7; experiment: Cytotoxicity against human MCF7 cells assessed as reduction in cell viability after 72 hrs; format: functional, cell-based; method in brief: as §6

Activity [1]: inactive
SMILES: O=C(O)CCOCCOCCOCCOCCNc1cccc2c1C(=O)N(C1CCC(=O)NC1=O)C2=O (centres undefined)

Activity [1]: inactive
SMILES: CCCCCCCCCCCCCC(=S)NCCCC[C@H](NC(=O)CCOCCOCCOCCOCCNc1cccc2c1C(=O)N(C1CCC(=O)N(C)C1=O)C2=O)C(=O)Nc1ccccc1 (some centres undefined)

IC50 [2]: 69 nM
Activity [3]: Active
IC50 [4]: 120 nM
Activity [5]: inactive
IC50 [6]: > 83 µM
IC50 [7]: > 83 µM
Ratio IC50 [8]: 500
Activity [9]: Tde
IC50 [10]: 170 nM
Activity [11]: Active
Activity [12]: Active
IC50 [13]: 37 µM
IC50 [14]: > 83 µM
Activity [15]: inactive
IC50 [16]: > 83 µM
Activity [17]: Active
Activity [18]: inactive
Activity [19]: inactive
Activity [20]: inactive
SMILES: CCCCCCCCCCCCCC(=S)NCCCC[C@H](NC(=O)CCOCCOCCNc1cccc2c1C(=O)N(C1CCC(=O)NC1=O)C2=O)C(=O)Nc1ccccc1 (some centres undefined)

Activity [3]: inactive
IC50 [6]: > 83 µM
Activity [21]: inactive
IC50 [7]: > 83 µM
Activity [11]: inactive
IC50 [14]: > 83 µM
SMILES: CCCCCCCCCCCCCC(=S)NCCCC[C@H](NC(=O)OCc1ccccc1)C(=O)Nc1ccccc1
Activity [22]: Active
Activity [23]: Active
